In PubChem BioAssay:

Assay: yeast TOR pathway reporter LAP4-GFP change – cell-based, cherry picks, flow cytometry, mother/daughter gates, confirmation (AID 2271);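 further: ratio of sample to DMSO plate mean so 100% equals DMSO level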
Conditions: S. cerevisiae LAP4-GFP strain, 3 h, measured here: daughter cell gate response, at 10 µM, stronger effect = higher value, 100 means same as DMSO control
Procedure, shortened: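 System: GFP-fusion yeast strain | Input: Yeast cells seeded at OD600 of 0.2 | Technique: HT flow cytometry, GFP fluorescence channel | Read-out: % GFP response vs DMSO | Dosing: Single test-compound dose, 10 µM final | Controls: Positive rapamycin (400 ng/mL), negative DMSO | Times: 3 h treatment at 30 °C with rotation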

Row | SMILES | GFP response relative to DMSO
1 | COc1ccc(COC(=O)c2n[nH]c3ccccc23)cc1F | 98.7%
2 | CCCc1cc(N2CCN(c3ccccn3)CC2)n2nc(C)c(-c3ccccc3)c2n1 | 147%
3 | O=C1c2ccccc2C2=Nc3ccccc3SC(c3cccc(F)c3)C12 (stereo not given) | 108%
4 | CCOC(=O)COc1c(Cl)cc(/C=C2\N=C(C)OC2=O)cc1OC | 108%
5 | Cc1nn2c(N3CCN(C(=O)c4ccco4)CC3)cc(C(C)(C)C)nc2c1-c1ccccc1 | 94.4%
6 | Cc1ccc(S(=O)(=O)N(CC(=O)NCc2ccncc2)Cc2ccccc2F)cc1 | 99.2%
7 | Cc1ccc(N2C(=O)C3C4C=CC(CNC(=S)Nc5ccc(F)cc5)(O4)C3C2=O)cc1 (stereo not given) | 103%
8 | COc1ccc(CC(=O)Oc2ccccc2C)cc1 | 97.9%
9 | Cc1cc(C=C2C(=O)c3ccccc3C2=O)c(C)n1-c1cccc(C(=O)O)c1 | 98.2%
10 | CC(C)c1ccc2c(c1)C1(NN=C(c3ccccc3)S1)C(=O)N2 (stereo not given) | 95.6%
11 | O=C(N/N=C\c1ccc(F)cc1)c1cc(OCC(F)(F)F)ccc1OCC(F)(F)F | 95%
12 | Cc1cc(NCCCN2CCOCC2)n2ncc(-c3ccccc3)c2n1 | 95.6%
13 | COc1cc(NC(C)=O)ccc1NC(=O)c1cc2ccccc2o1 | 97.2%
14 | COc1ccc(CCN2C(=O)c3cccc4cccc(c34)C2=O)cc1OC | 99.1%
15 | CN(O)/C=c1/ccc2c(n1)C(=O)C=CC=2 | 170%
16 | C/C(=N\NC(=O)c1ccc(Cl)c(Cl)c1)c1cccc(NC(=O)C(C)C)c1 | 93.6%
17 | Cc1ccc(-c2ccc(/C=N/NC(N)=S)o2)cc1 | 113%
18 | CC(C)(C)c1ccc(C(=O)N/N=C/c2cccc(Cl)c2)cc1 | 101%
19 | Cc1ccc(S(=O)(=O)Nc2cc(Cl)c(O)c3ncccc23)cc1 | 120%
20 | CC1CCc2c(C(=O)NCc3cccnc3)csc2C1 (stereo not given) | 109%

Row | SMILES | GFP response relative to DMSO
21 | CCNc1nc(-c2ccc(Cl)cc2)cs1 | 97.2%
22 | O=C(CSc1nc2ccsc2c(=O)n1CC1CCC(C(=O)O)CC1)c1ccc(F)cc1 (stereo not given) | 89.5%
23 | CC(=O)Oc1ccc(N2C(=O)C3C4C=CC(CO)(O4)C3C2=O)cc1 (stereo not given) | 120%
24 | Oc1c(C(Nc2cccc(C(F)(F)F)c2)c2ccncc2)ccc2cccnc12 (stereo not given) | 120%
25 | COc1cc(C2CC(c3cccnc3)=NN2c2ccc(F)cc2)cc(OC)c1OC (stereo not given) | 94.4%
26 | COc1ccc(C(=O)C2CCCN(C(=O)c3cccs3)C2)cc1F (stereo not given) | 99.1%
27 | COC(=O)c1ccc(Cn2cc(/C=C\[N+](=O)[O-])c3ccccc32)o1 | 115%
28 | CC(C)(C)NC(=O)CN(C(=O)CCC(=O)Nc1nccs1)c1ccc(F)cc1 | 95.9%
29 | COc1ccccc1CNC(=O)CS(=O)Cc1nc(-c2ccc(OC)c(OC)c2)oc1C (stereo not given) | 97.6%
30 | O=C(COC(=O)C1CCN(c2ccc(C(F)(F)F)cn2)CC1)Nc1cccc(F)c1 | 102%
31 | COc1ccc(CCNc2nc(-c3sc(C)nc3C)cs2)cc1OC | 104%
32 | O=C(Nc1c2c(nn1-c1ccccc1)CS(=O)C2)c1ccco1 (stereo not given) | 96%
33 | Cc1ccsc1/C=N/Nc1ncc(Cl)cc1Cl | 107%
34 | O=C(Nc1ccc(S(=O)(=O)N2CCOCC2)cc1)c1ccc([N+](=O)[O-])cc1Cl | 94.4%
35 | Cc1ccc(-c2nc(NC(=O)c3nn(C)cc3[N+](=O)[O-])sc2C)cc1C | 92.2%
36 | CC(C)c1nnc(SCC(=O)N2CCc3ccccc32)n1C | 95.6%
37 | O=S(=O)(c1ccc(-c2ccccc2)cc1)N1CCOCC1 | 97.5%
38 | Cc1cc(O)c(C(=O)/C=C/c2cccc([N+](=O)[O-])c2)c(=O)o1 | 142%
39 | COc1ccccc1N=Nc1ccc(O)c2ncccc12 | 203%
40 | N=c1ccn(CC(=O)c2ccc(-c3ccccc3)cc2)cc1 | 93.6%
